Activity calls are given as the source filed them. No cut-off for these calls is given here.

Data set [1] relates to MV4-11. Description: Drug uptake in human MV4-11 cells assessed as CD45 staining of cells at 1 uM after 30 mins using 7-AAD staining by flow cytometry analysis. It counts as ADME, cell-based. Conditions: mv4-11, 0.5 h. In general terms: A flow cytometer gives signals particle by particle.
A further data set concerns MOLM-13. Description: Drug uptake in human MOLM13 cells assessed as CD45 staining of cells at 1 uM after 1 hr using 7-AAD staining by flow cytometry analysis. It is filed as ADME, cell-based. The following applies: molm-13, 1 h.
Data set [2] deals with T1, Heat shock protein HSP90 (Homo sapiens) (UniProt P07900+P08238). Description: Inhibition of Hsp90 in human MOLM13 cells assessed as Raf1 degradation at 1 uM after 24 hrs using horseradish peroxidase by Western blot analysis. It is filed as cell-based. Conditions: MOLM-13. In outline: (§1)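 MOLM-13 cells treated with derivatives at 1 μM for 24 h. Steady-state mFLT3 and Raf-1 levels read by Western blot, with β-actin as the loading control.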
On the technique in general: A western blot detects proteins with antibodies after separation by electrophoresis.

Data set [3] concerns the target T1, Heat shock protein HSP90 (Homo sapiens). Kind of data set: Binding affinity to Hsp90 in human MOLM13 cells assessed as staining of live cells at 1 uM after 4 hrs using DAPI staining by flow cytometry analysis. The following applies: MOLM-13. It counts as cell-based. In short, it runs like this:
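MOLM-13 cells exposed to each fluorescent derivative at 1 μM, 37°C, 4 h. Binding to live cells (DAPI negative) read by flow cytometry as mean fluorescence intensity.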

In data set [4] the target is Receptor-type tyrosine-protein kinase FLT3 (Homo sapiens) (UniProt P36888). Kind of data set: Inhibition of Hsp90 in human MOLM13 cells assessed as FLT3 mutant degradation at 1 uM after 24 hrs using horseradish peroxidase by Western blot analysis. It is filed as cell-based. The following applies: MOLM-13. In short, it runs like this: as §1
Chain of Receptor-type tyrosine-protein kinase FLT3 (Homo sapiens) (P36888 whole entry): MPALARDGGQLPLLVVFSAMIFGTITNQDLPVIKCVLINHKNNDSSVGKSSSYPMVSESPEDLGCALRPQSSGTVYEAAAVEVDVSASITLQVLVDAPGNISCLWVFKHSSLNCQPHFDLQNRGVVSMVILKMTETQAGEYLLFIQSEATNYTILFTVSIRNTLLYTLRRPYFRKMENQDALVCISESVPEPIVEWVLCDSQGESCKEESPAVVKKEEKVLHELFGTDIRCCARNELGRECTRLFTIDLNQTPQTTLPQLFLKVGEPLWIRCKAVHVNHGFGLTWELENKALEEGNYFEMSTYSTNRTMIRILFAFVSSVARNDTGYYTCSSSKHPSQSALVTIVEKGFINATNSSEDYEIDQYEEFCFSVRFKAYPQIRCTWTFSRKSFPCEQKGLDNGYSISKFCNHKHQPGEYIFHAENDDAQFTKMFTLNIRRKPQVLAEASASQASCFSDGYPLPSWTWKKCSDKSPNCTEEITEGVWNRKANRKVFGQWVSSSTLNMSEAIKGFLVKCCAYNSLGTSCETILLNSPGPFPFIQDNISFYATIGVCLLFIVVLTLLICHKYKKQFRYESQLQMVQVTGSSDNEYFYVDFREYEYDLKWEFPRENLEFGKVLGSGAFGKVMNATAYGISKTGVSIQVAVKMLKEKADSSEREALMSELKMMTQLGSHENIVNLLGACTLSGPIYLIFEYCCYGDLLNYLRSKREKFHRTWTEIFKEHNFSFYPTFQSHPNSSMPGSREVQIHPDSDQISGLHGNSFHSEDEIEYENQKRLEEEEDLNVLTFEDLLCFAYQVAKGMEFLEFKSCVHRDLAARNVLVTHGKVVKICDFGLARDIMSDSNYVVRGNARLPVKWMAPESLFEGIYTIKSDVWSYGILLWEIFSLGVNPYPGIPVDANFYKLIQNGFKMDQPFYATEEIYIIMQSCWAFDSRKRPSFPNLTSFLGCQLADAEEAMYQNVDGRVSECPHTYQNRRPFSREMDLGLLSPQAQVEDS
Data set [5] deals with T1, Heat shock protein HSP90 (Homo sapiens). Kind of data set: Inhibition of Hsp90 in human MOLM13 cells assessed as decrease in cell viability after 24 hrs using DAPI staining by flow cytometry analysis. It counts as cell-based. Conditions: MOLM-13. In outline:
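MOLM-13 cells exposed to derivatives at 1 μM, 37°C, 24 h. Viability scored by DAPI exclusion.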

Data set [6] has as its system MV4-11. Description: Drug uptake in human MV4-11 cells assessed as intracellular localization at 1 uM after 24 hrs by DAPI staining based confocal fluorescence microscopy. It is filed as ADME, cell-based. The following applies: mv4-11, 24 h. In outline: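 MV4-11 cells given 1 μM probe at 37°C for 24 h, then fixed. Cells stained with Na⁺/K⁺-ATPase α1 antibody plus Alexa Fluor 568 secondary as the surface marker. DAPI used to mark non-viable cells. Imaged by confocal microscopy.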

Data set [7] is described as follows: Drug uptake in human lymphocytes assessed as CD45 staining of cells at 1 uM after 1 hr using 7-AAD staining by flow cytometry analysis. It is filed as ADME, cell-based. The following applies: lymphocyte.

As for `CC(C)N(CCCn1c(Sc2cc3c(cc2I)OCO3)nc2c(N)ncnc21)C(=S)Nc1ccc(-c2c3ccc(=O)cc-3oc3cc(O)ccc23)c(C(=O)O)c1`, the Drug uptake result is recorded as “Active” with MV4-11 [1], “Active” in the data set with MOLM-13, “Active” in the data set on MV4-11 [6] and “Not Active” in data set [7]. The inhibition result in data set [2], in data set [4] and in data set [5] was “Active” in each case. Also, the outcome in data set [3] was Active.

`Nc1ncnc2c1nc(Sc1cc3c(cc1I)OCO3)n2CCCNCCCCCCNc1ccc([N+](=O)[O-])c2nonc12`: the inhibition entry in data set [2], in data set [4] and in data set [5] was “Active” in each case. In data set [3], the result was Active. Also, the Drug uptake entry with MV4-11 [6] is reported as “Active”.

The values above are taken from ChEMBL document CHEMBL1909598, “Synthesis of purine-scaffold fluorescent probes for heat shock protein 90 with use in flow cytometry and fluorescence microscopy” (Bioorg Med Chem Lett, 2011).
